# hIAP activ – increases human intestinal alkaline phosphatase activity; P09923; purified human IAP, CDP-Star luminescence, 30 min; active compounds read high; 1 = vehicle-only enzyme, 0 = enzyme-free background; activation factor at 10 µM; 0.16% of 330,000 active;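 active = activation factor of the enzyme at least 2-fold when tested at 20 µM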
# Target sequence (P09923 whole entry, looked up): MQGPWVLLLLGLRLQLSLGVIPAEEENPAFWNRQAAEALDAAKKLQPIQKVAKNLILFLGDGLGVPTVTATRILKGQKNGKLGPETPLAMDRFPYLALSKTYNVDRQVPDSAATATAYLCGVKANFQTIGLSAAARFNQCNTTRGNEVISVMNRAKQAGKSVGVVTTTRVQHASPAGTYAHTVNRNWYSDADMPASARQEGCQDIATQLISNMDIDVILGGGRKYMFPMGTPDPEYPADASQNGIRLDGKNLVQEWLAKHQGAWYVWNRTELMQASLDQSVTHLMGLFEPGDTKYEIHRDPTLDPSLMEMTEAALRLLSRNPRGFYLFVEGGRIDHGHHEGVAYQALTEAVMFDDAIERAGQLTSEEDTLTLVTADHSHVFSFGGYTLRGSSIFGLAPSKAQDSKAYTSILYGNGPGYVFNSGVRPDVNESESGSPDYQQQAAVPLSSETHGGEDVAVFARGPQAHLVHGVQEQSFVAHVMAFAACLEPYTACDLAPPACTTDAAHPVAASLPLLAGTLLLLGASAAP
# hIAP block – human IAP inhibition. AID 2544. 0.12% of 330,000 active. purified IAP, CDP-Star luminescence, 30 min. P09923. inhibition, % at 10 µM;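 active = inhibition reaching a set limit with compound at 10 µM in the primary screen, cut at about 35% in these data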;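 also: plate controls were DMSO wells with enzyme for no effect and no-enzyme buffer wells for full effect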
# bIAP act – intestinal alkaline phosphatase (bovine) activation; purified bovine IAP, CDP-star luminescence, 30 min; active compounds read high; fold of DMSO-control signal, blank-subtracted; activation factor at 20 µM; 0.17% of 200,000 active; AID 1016;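 active = activation factor of 2 or more at 20 µM, a signal rise over negative controls twice the positive control's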
# bIAP inh – blocks bovine intestinal alkaline phosphatase activity | AID 1019 | inhibition, % at 20 µM | 190,000 tested, under 10 active | purified bovine IAP, CDP-star luminescence, 30 min;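 active = over 50% inhibition of intestinal alkaline phosphatase at 20 µM in the single-dose screen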
#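 Assay system: bovine IAP enzyme; medium: DEA buffer 100 mM, pH 9.8, with MgCl2 1.0 mM, ZnCl2 0.02 mM; doses: 20 µM single dose; incubation: enzyme reaction for 30 min at room temperature; detection: CDP-star luminescence signal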
# mIAP block – mouse IAP inhibition | purified mouse IAP, CDP-Star luminescence, 30 min | inhibition, % at 10 µM | 0.2% of 330,000 active;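 active = inhibition of at least 40% at 10 µM in the primary screen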;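 also: plate controls were DMSO with enzyme for no effect and no enzyme wells for full effect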
# mIAP activ – increases mouse intestinal alkaline phosphatase activity | 0.24% of 330,000 active | muIAP, CDP-Star luminescence, 30 min; active compounds read high; 1 = vehicle-only enzyme signal, 0 = enzyme-free wells | activation factor at 10 µM;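 active = activation factor of at least 2 at 20 µM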
#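 System: mouse IAP enzyme. Reagent: CDP-Star chemiluminescent phosphatase substrate. Benchmarks: DMSO wells, no-enzyme wells. Times: 30 min enzyme-substrate-compound incubation at room temperature. Detection: luminescence from enzymatic CDP-Star hydrolysis. Doses: test compounds delivered from DMSO solution.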
# hIAP act confirm – human IAP activation confirmation | shares compounds with hIAP activ | activation (%Activity, negative = activation), % at 8.3 µM | 10% of 880 active | AID 434926 | purified IAP, CDP-Star luminescence, 30 min; active compounds read low;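 active = at least twofold enzyme activation in any of six single-dose repeats, which the averaged readout prints as negative percent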
# Starred values were filed as active, the others as inactive; nt = no result given; + = active, no number; ! = not confirmed by another sample. Most compounds without a hit are left out; they make up all but 0.72% or so of the library.
SMILES,hIAP activ,hIAP block,bIAP act,bIAP inh,mIAP block,mIAP activ,hIAP act confirm
CCc1ccc(/C=N/Nc2ncnc3nc[nH]c23)cc1,2.7*,-167,nt,nt,2,0.98,34
Cc1cc([N+](=O)[O-])nn1CC(=O)NNC(=S)Nc1ccc(F)cc1,2.1*,-111,1.2,-24,1,0.99,6
C[C@]12CC[C@H](OC(=O)CCC(=O)O)CC1=CCC1C2CC[C@@]2(C)C1CC[C@@H]2N (some centres undefined),0.78,22,nt,nt,0,1,nt
Cc1ccc(NS(=O)(=O)c2ccc(NC(=O)c3cccs3)cc2)c(C)c1,0.95,5,1,-3,11,0.89,nt
O=C1C=C(Nc2cccc(Cl)c2)CC(c2ccco2)C1 (centres undefined),0.87,13,0.7,25,4,0.95,nt
Cc1cc(=O)oc(C)c1C(=O)NNC(=O)C1(C)CC1Br (centres undefined),1.1,-8,nt,nt,-8,1.1,nt
COc1ccc(CC2(CO)CCN(Cc3nc(C(C)C)cs3)CC2)cc1,0.76,24,1.1,-7,2,0.98,nt
O=C(COC(=O)c1cccc(Oc2ccccc2)c1)NCc1ccco1,0.93,7,0.8,20,5,0.95,nt
CCN(CC)CCC(c1cc(OC)c(OC)c(OC)c1)c1c(O)cc(OC)cc1OC (centres undefined),0.95,5,nt,nt,2,0.98,nt
CCCOc1ccc(Br)cc1/C=N/NC(=O)c1cc(OC)c(OC)c(OC)c1,1,-1,1,0,4,0.96,nt
Cc1cc2cc3c(cc2nc1SCC(=O)Nc1nc(C)c(C)s1)OCO3,2.2*,-116,1,4,4,0.96,44
CC(=O)c1ccc(NC(=O)N[C@@H](CC(C)C)C(=O)O)cc1,1.1,-9,0.9,7,-1,1,nt
COc1ccccc1CNC(=O)COC(=O)Cn1cnc2ccccc21,0.95,5,1.1,-11,-5,1,nt
O=C(N/N=C/c1c(F)cccc1Cl)c1cc(C2CC2)[nH]n1,2*,-105,nt,nt,-1,1,38
O=C(O)C1OC(Oc2c(-c3ccc(O)c(O)c3)oc3cc(O)cc(O)c3c2=O)C(O)C(O)C1O (centres undefined),0.29,71*,1,4,40,0.6,32
Cc1ccc(NC(=S)NNC(=O)c2nnn(-c3ccccc3)c2C)cc1,2.2*,-118,1,5,11,0.89,24
NC(=O)CC(c1ccccc1)c1ccc2c(c1)OCO2 (centres undefined),0.95,5,nt,nt,0,1,nt
O=c1oc(-c2ccc(O)c(O)c2)cc2cccc(O)c12,0.87,13,nt,nt,23,0.77,nt
COc1cc(CNCCN2CCOCC2)ccc1OCc1ccc(Cl)cc1Cl,1.1,-6,1.1,-11,5,0.95,nt
Cc1cccc(C)c1NC(=O)CSc1nnc(Cc2ccccc2)o1,1.1,-6,1,3,-9,1.1,nt
Cc1cccc(C(=O)OCN2C(=O)c3ccccc3C2=O)c1[N+](=O)[O-],0.58,42*,nt,nt,3,0.97,10
CC(=O)Nc1ccc2nc(NC(=O)COc3ccccc3Cl)sc2c1,1.1,-8,1.1,-5,-2,1,nt
COc1ccccc1CNC(=O)Cn1nc(C)c([N+](=O)[O-])c1C,0.63,37*,nt,nt,4,0.96,-59
O=C(Nc1nccs1)c1nc[nH]c1C(=O)NCc1ccccc1,2.4*,-136,nt,nt,-7,1.1,-3
CC(=O)Nc1ccc(S(=O)(=O)NCC(=O)NNC(=O)c2csc(N3CCOCC3)n2)cc1,2.1*,-113,nt,nt,23,0.77,-39
SMILES,hIAP activ,hIAP block,bIAP act,bIAP inh,mIAP block,mIAP activ,hIAP act confirm
c1ccc(CN(CC2=NCCN2)c2ccccc2)cc1,0.98,19,337*!,-2,-5,1.1,-47
O=C(NC(=S)NNC(=O)c1ccccc1O)c1ccc(F)cc1,2.1*,-108,nt,nt,31,0.69,62
CCOc1cc(C#N)ccc1OCC(=O)NNC(=O)CC1CCS(=O)(=O)C1 (centres undefined),0.92,8,nt,nt,10,0.9,nt
O=C(NC1CCCC1)c1sc(=S)n2c1[nH]c(=O)c1ccccc12,0.97,3,0.9,13,5,0.95,nt
Cc1occc1C(=O)NNC(=S)Nc1cccc([N+](=O)[O-])c1,2.1*,-111,1.2,-23,9,0.91,-7
CCOc1ccc(-c2n[nH]c(C)c2Oc2ccccc2OC)c(O)c1,0.96,4,1.6,-58,-12,1.1,nt
CCCNS(=O)(=O)c1ccc(CCC(=O)NCc2ccco2)cc1,2.4*,-141,0.9,7,1,0.99,11
CCn1cc(C(=O)NCCc2ccc(Cl)cc2)c(=O)c2ccc(C)nc21,1.1,-9,nt,nt,4,0.96,nt
CCN(CC)C(=O)CC(c1ccc(F)cc1)c1ccco1 (centres undefined),1.1,-15,0.9,7,-1,1,nt
CC(C)C[C@@]12C(=O)N(c3cccc(Cl)c3)C(=O)N1[C@H](c1ccc(Br)cc1)[C@@H]1C(=O)N(C(C)(C)C)C(=O)[C@@H]12,0.95,5,nt,nt,4,0.96,nt
CCn1cc(C(=O)NCCCOC)c(=O)c2cc(S(=O)(=O)N3CCCC3)ccc21,0.61,39*,nt,nt,2,0.98,-23
Cc1ccc2nc(CCCc3nc4ccc(C)cc4[nH]3)[nH]c2c1,2.7*,-171,nt,nt,-24,1.2,-60
Oc1ccc(N=Nc2c(O)ccc3ccccc23)cc1,0.55,45*,0.6,41,32,0.68,-92*
CSc1ccccc1NC(=S)NCc1ccc(Cl)cc1,0.6,40*,nt,nt,-14,1.1,-32
COc1ccccc1CNC(=O)CN(c1ccc(C)cc1)S(=O)(=O)c1c(C)noc1C,0.62,38*,nt,nt,4,0.96,32
COc1ccc(CCNC(=O)c2cc(-c3cc(C)ccc3O)n[nH]2)cc1OC,2.7*,-168,2*,-96,-68,1.7,-9
Cc1c(/C=N/NC(=O)c2cc(Br)ccc2O)c(=O)n(C)c(=O)n1C,2.1*,-114,nt,nt,2,0.98,-35
COc1ccc(OC(=O)c2cccnc2)cc1,0.59,41*,0.9,6,8,0.92,7
CCCCCCN1C=CC(=C/C=C(\C#N)C(=O)OCC)C=C1,0.56,44*,0.6,42,36,0.64,-27
Cc1cc(NC(=O)CSc2nnc(-c3ccc([N+](=O)[O-])cc3)o2)no1,0.65,35*,nt,nt,-3,1,-61
O=C(C1CCN(S(=O)(=O)c2ccccc2)CC1)N1CCOCC1,0.6,40*,0.9,10,9,0.91,-26
O=C(N/N=C/c1ccc(OC(=O)c2ccccc2Cl)cc1)c1ccccn1,1.2,-20,nt,nt,-2,1,nt
COc1ccc(CC(=O)NNC2=Nc3cccc4cccc2c34)cc1,2.2*,-119,nt,nt,-6,1.1,12
